For eight molecules, GI50 results are on record in ChEMBL document CHEMBL1153767, “Bromoalkoxyxanthones as promising antitumor agents: synthesis, crystal structure and effect on human tumor cell lines” (2009).

Each structure is given as a SMILES string.

Holding throughout (assay type): functional
One experiment has as its system SF-268. Briefly: Antitumor activity against human SF268 cells assessed as inhibition of growth after 48 hrs using sulforhodamine B dye. Particulars: SF-268, 48 h. A digest of the protocol: (§1)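 Cells pre-grown 24 h after plating at 1.5 × 10⁵ cells/mL, then exposed 48 h to five serial concentrations from DMSO stocks (DMSO at most 0.5%, vehicle control included). Adherent cells fixed, washed and stained; bound dye solubilized and absorbance read at 492 nm. GI50 (50% inhibition of net growth) from dose–response curve; 3–5 independent experiments in duplicate, mean ± SEM.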
For orientation: In SRB staining, fixed cells bind dye roughly in proportion to their protein.

The subject of the next experiment is MCF7. Briefly: Antitumor activity against human MCF7 cells expressing estrogen receptor assessed as inhibition of growth after 48 hrs using sulforhodamine B dye. Particulars: MCF7, 48 h. The method, boiled down: as §1
In a further experiment the test system is MDA-MB-231. In words: Antitumor activity against human estrogen receptor deficient MDA-MB-231 cells assessed as inhibition of growth after 48 hrs using sulforhodamine B dye. Particulars: MDA-MB-231, 48 h.
The subject of a further experiment is NCI-H460. Briefly: Antitumor activity against human NCI-H460 cells assessed as inhibition of growth after 48 hrs using sulforhodamine B dye. Particulars: NCI-H460, 48 h. A digest of the protocol:
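NCI-H460 plated at 0.75 × 10⁴ cells/mL, grown 24 h, then treated 48 h with five serial dilutions from DMSO stocks (DMSO at most 0.5%, vehicle control included). After fixing, washing and staining, solubilized dye read at 492 nm. GI50 (50% net growth inhibition) derived from the dose–response curve; 3–5 independent duplicate experiments, mean ± SEM.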

In the case of `O=c1c2ccccc2oc2cccc(OCCCCCCBr)c12`, the GI50 in the experiment with SF-268 was 30.2 µM; in the experiment with MCF7 it was 22.7 µM; in the experiment with MDA-MB-231, above 100 µM; in the experiment on NCI-H460, 30.7 µM.
In the case of `O=c1c2ccccc2oc2cccc(OCCCCCCOc3cccc4oc5ccccc5c(=O)c34)c12`, the GI50 in the experiment with SF-268, with MCF7, in the experiment on MDA-MB-231 and in the experiment on NCI-H460 was above 100 µM each time.
`O=c1c2ccccc2oc2c(O)c(OCCCCCCBr)ccc12`: the GI50 in the experiment on SF-268, in the experiment with MCF7, in the experiment on MDA-MB-231 and with NCI-H460 was above 100 µM in each case.
`O=c1c2ccccc2oc2c(OCCCCCCBr)c(OCCCCCCBr)ccc12`: the GI50 in the experiment on SF-268 was above 100 µM; with MCF7, 20.5 µM; in the experiment on MDA-MB-231, 56.8 µM; with NCI-H460, above 100 µM.
On to `O=c1c2ccccc2oc2cccc(O)c12`, for which the GI50 in the experiment with SF-268 is 70.8 µM; in the experiment with MCF7, above 100 µM; in the experiment on MDA-MB-231, 66 µM; with NCI-H460 it was 84.9 µM.
Regarding `O=C(c1ccccc1O)c1ccc(O)cc1O`, the GI50 in the experiment with SF-268 was above 100 µM; in the experiment with MCF7, 100 µM; in the experiment on NCI-H460, 91.2 µM.
On to `O=c1c2ccccc2oc2c(O)c(O)ccc12` [3,4-DIHYDROXYXANTHONE], for which the GI50 with SF-268 came out at 22.6 µM; with MCF7, 52.4 µM; in the experiment on MDA-MB-231 it was 22.8 µM; in the experiment with NCI-H460 it was 11.4 µM.
Consider `COc1cccc2c1C(=O)c1c(O)c3c(c(O)c1C2=O)C[C@@](O)(C(=O)CO)C[C@@H]3O[C@H]1C[C@H](N)[C@H](O)[C@H](C)O1` [DOXORUBICIN], for which the figures for the GI50 with SF-268, in the experiment on MDA-MB-231 and in the experiment with NCI-H460 were 0.094 µM, 0.0109 µM and 0.094 µM, respectively.

Broadly, the GI50 is the concentration that inhibits growth by half.
